Laboratory results taken from ChEMBL document CHEMBL1649405, “Structure-activity relationships study of 6-chloro-4-(2-chlorophenyl)-3-(2-hydroxyethyl) quinolin-2(1H)-one derivatives as novel non-nucleoside anti-hepatitis B virus agents” (Eur J Med Chem, 2011).
Activity calls are given as the source filed them. The calls are words filed in the database; no cut-off is given here.

System: Nucleic Acid
Assay: Increase of preS1 promoter transcriptional activity in HBV infected in human HepG2(2.2.15) cells transfected with pGL3 at 0.02 mM by luciferase reporter gene assay relative to mock-treated control
Type: cell-based
Details: Hepatitis B virus
How it was run: (§1)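 HepG2 cells transfected with pGL3-based firefly luciferase constructs carrying HBV promoter or enhancer elements; pGL3 Basic as control, phRL-CMV Renilla as internal control. Treated with 0.02 mM; read by dual-luciferase assay. Fold activity = treated promoter activity / mock-treated activity. Triplicate samples.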

Compound | fold change (FC)
COc1cccc(/C=C/C(=O)OCCc2c(-c3ccccc3Cl)c3cc(Cl)ccc3[nH]c2=O)c1 | 4

System: Hepatitis B virus
Assay: Antiviral activity against Hepatitis B virus infected in human HepG2(2.2.15) cells assessed as inhibition of viral surface antigen secretion after 6 days by ELISA
Type: functional, organism-based
Details: HepG2 2.2.15, 144 h
How it was run: (§2)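 HepG 2.2.15 cells in DMEM with 10% FBS, 37 °C, 5% CO2. Treated for 6 days with refeeding every other day. Culture medium centrifuged at 6000 g to clear debris. HBeAg or HBsAg measured by quantitative ELISA on a microplate reader. IC50 = concentration giving 50% inhibition of secretion. Mean of two independent experiments.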

Compound | IC50
O=C(/C=C/c1ccc2c(c1)OCO2)OCCc1c(-c2ccccc2Cl)c2cc(Cl)ccc2[nH]c1=O | 150 µM
O=C(/C=C/c1ccc(C(F)(F)F)cc1)OCCc1c(-c2ccccc2Cl)c2cc(Cl)ccc2[nH]c1=O | 230 µM
CCC(=O)OCCc1c(-c2ccccc2Cl)c2cc(Cl)ccc2[nH]c1=O | 59 µM
N#CCC(=O)OCCc1c(-c2ccccc2Cl)c2cc(Cl)ccc2[nH]c1=O | 75 µM

Stronger by IC50, values ahead:

IC50 | Compound
55 µM | O=C(OCCc1c(-c2ccccc2Cl)c2cc(Cl)ccc2[nH]c1=O)c1cccnc1
21 µM | COc1ccc(/C=C/C(=O)OCCc2c(-c3ccccc3Cl)c3cc(Cl)ccc3[nH]c2=O)cc1OC
10 µM | COc1cccc(/C=C/C(=O)OCCc2c(-c3ccccc3Cl)c3cc(Cl)ccc3[nH]c2=O)c1

System: Nucleic Acid
Assay: Inhibition of preS2 promoter transcriptional activity in human HepG2 cells transfected with pGL3 at 0.02 mM by luciferase reporter gene assay relative to mock-treated control
Details: Hepatitis B virus

Compound | inhibition
COc1cccc(/C=C/C(=O)OCCc2c(-c3ccccc3Cl)c3cc(Cl)ccc3[nH]c2=O)c1 | Active

System: not listed separately
Assay: Selectivity index, ratio of CC50 for human HepG2(2.2.15) cells to IC50 for Hepatitis B virus infected in human HepG2(2.2.15) cells assessed as inhibition of viral e antigen secretion
Type: functional
Details: not given
How it was run: (§3)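 Ratio of CC50 in HepG 2.2.15 cells to the IC50 for HBeAg or HBsAg secretion. Both values come from ELISA and cytotoxicity runs on the same cell line. Each input is the mean of two independent experiments.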

Compound | Selectivity Index
O=C(/C=C/c1ccc2c(c1)OCO2)OCCc1c(-c2ccccc2Cl)c2cc(Cl)ccc2[nH]c1=O | >5.4
O=C(/C=C/c1ccc(C(F)(F)F)cc1)OCCc1c(-c2ccccc2Cl)c2cc(Cl)ccc2[nH]c1=O | >73
CCC(=O)OCCc1c(-c2ccccc2Cl)c2cc(Cl)ccc2[nH]c1=O | 1.5
N#CCC(=O)OCCc1c(-c2ccccc2Cl)c2cc(Cl)ccc2[nH]c1=O | <1
O=C(OCCc1c(-c2ccccc2Cl)c2cc(Cl)ccc2[nH]c1=O)c1cccnc1 | 3
COc1ccc(/C=C/C(=O)OCCc2c(-c3ccccc3Cl)c3cc(Cl)ccc3[nH]c2=O)cc1OC | >21
COc1cccc(/C=C/C(=O)OCCc2c(-c3ccccc3Cl)c3cc(Cl)ccc3[nH]c2=O)c1 | >51

System: Nucleic Acid
Assay: Increase of enhancer 2 transcriptional activity in HBV infected in human HepG2(2.2.15) cells transfected with pGL3 at 0.02 mM by luciferase reporter gene assay relative to mock-treated control
Type: cell-based
Details: Hepatitis B virus
How it was run: as §1

Compound | fold change (FC)
COc1cccc(/C=C/C(=O)OCCc2c(-c3ccccc3Cl)c3cc(Cl)ccc3[nH]c2=O)c1 | 14

System: not listed separately
Assay: Selectivity index, ratio of CC50 for human HepG2(2.2.15) cells to IC50 for Hepatitis B virus infected in human HepG2(2.2.15) cells assessed as inhibition of viral surface antigen secretion
Type: functional
Details: not given
How it was run: as §3

Compound | Selectivity Index
O=C(/C=C/c1ccc2c(c1)OCO2)OCCc1c(-c2ccccc2Cl)c2cc(Cl)ccc2[nH]c1=O | >8.1
O=C(/C=C/c1ccc(C(F)(F)F)cc1)OCCc1c(-c2ccccc2Cl)c2cc(Cl)ccc2[nH]c1=O | >6.1
CCC(=O)OCCc1c(-c2ccccc2Cl)c2cc(Cl)ccc2[nH]c1=O | 1.6
N#CCC(=O)OCCc1c(-c2ccccc2Cl)c2cc(Cl)ccc2[nH]c1=O | 1.3
O=C(OCCc1c(-c2ccccc2Cl)c2cc(Cl)ccc2[nH]c1=O)c1cccnc1 | 3
COc1ccc(/C=C/C(=O)OCCc2c(-c3ccccc3Cl)c3cc(Cl)ccc3[nH]c2=O)cc1OC | >58
COc1cccc(/C=C/C(=O)OCCc2c(-c3ccccc3Cl)c3cc(Cl)ccc3[nH]c2=O)c1 | >135

System: Nucleic Acid
Assay: Increase of enhancer 1 transcriptional activity in HBV infected in human HepG2(2.2.15) cells transfected with pGL3 at 0.02 mM by luciferase reporter gene assay relative to mock-treated control
Type: cell-based
Details: Hepatitis B virus
How it was run: as §1

Compound | fold change (FC)
COc1cccc(/C=C/C(=O)OCCc2c(-c3ccccc3Cl)c3cc(Cl)ccc3[nH]c2=O)c1 | 12

System: not listed separately
Assay: Cytotoxicity against human HepG2(2.2.15) cells assessed as cell viability at 0.02 mM after 72 hrs by MTT assay
Type: cell-based
Details: read-out: Activity

Compound | viability at 72 h, 20 µM
COc1cccc(/C=C/C(=O)OCCc2c(-c3ccccc3Cl)c3cc(Cl)ccc3[nH]c2=O)c1 | 80.4%

System: Nucleic Acid
Assay: Increase of core/pregenomic factor transcriptional activity in HBV infected in human HepG2(2.2.15) cells transfected with pGL3 at 0.02 mM by luciferase reporter gene assay relative to mock-treated control
Type: cell-based
Details: Hepatitis B virus
How it was run: as §1

Compound | fold change (FC)
COc1cccc(/C=C/C(=O)OCCc2c(-c3ccccc3Cl)c3cc(Cl)ccc3[nH]c2=O)c1 | 4

System: not listed separately
Assay: Cytotoxicity against human HepG2(2.2.15) cells assessed as cell viability at 0.02 mM after 48 hrs by MTT assay
Type: cell-based
Details: read-out: Activity

Compound | viability at 48 h, 20 µM
COc1cccc(/C=C/C(=O)OCCc2c(-c3ccccc3Cl)c3cc(Cl)ccc3[nH]c2=O)c1 | 95.2%

System: Nucleic Acid
Assay: Increase of X promoter transcriptional activity in HBV infected in human HepG2(2.2.15) cells transfected with pGL3 at 0.02 mM by luciferase reporter gene assay relative to mock-treated control
Type: cell-based
Details: Hepatitis B virus
How it was run: as §1

Compound | fold change (FC)
COc1cccc(/C=C/C(=O)OCCc2c(-c3ccccc3Cl)c3cc(Cl)ccc3[nH]c2=O)c1 | 4

System: Hepatitis B virus
Assay: Antiviral activity against Hepatitis B virus infected in human HepG2(2.2.15) cells assessed as inhibition of viral e antigen secretion after 6 days by ELISA
Type: functional, organism-based
Details: HepG2 2.2.15, 144 h
How it was run: as §2

Compound | IC50
O=C(/C=C/c1ccc2c(c1)OCO2)OCCc1c(-c2ccccc2Cl)c2cc(Cl)ccc2[nH]c1=O | 220 µM
O=C(/C=C/c1ccc(C(F)(F)F)cc1)OCCc1c(-c2ccccc2Cl)c2cc(Cl)ccc2[nH]c1=O | 19 µM
CCC(=O)OCCc1c(-c2ccccc2Cl)c2cc(Cl)ccc2[nH]c1=O | 62 µM
N#CCC(=O)OCCc1c(-c2ccccc2Cl)c2cc(Cl)ccc2[nH]c1=O | > 100 µM

The remaining lines, values ahead:

IC50 | Compound
55 µM | O=C(OCCc1c(-c2ccccc2Cl)c2cc(Cl)ccc2[nH]c1=O)c1cccnc1
57 µM | COc1ccc(/C=C/C(=O)OCCc2c(-c3ccccc3Cl)c3cc(Cl)ccc3[nH]c2=O)cc1OC
26 µM | COc1cccc(/C=C/C(=O)OCCc2c(-c3ccccc3Cl)c3cc(Cl)ccc3[nH]c2=O)c1

System: Hepatitis B virus
Assay: Antiviral activity against Hepatitis B virus infected in human HepG2(2.2.15) cells assessed as inhibition of viral DNA replication after 6 days by PCR analysis
Type: functional, organism-based
Details: Hepatitis B virus, HepG2 2.2.15, 144 h; read-out: IC50
How it was run: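 HepG 2.2.15 cells in DMEM with 10% FBS, 5 mM L-glutamine, penicillin/streptomycin, 37 °C, 5% CO2; seeded 5 × 10^5 per well, medium changed every 2 days. Compound added after 6 days, refed every other day for 6 more days. HBV DNA by real-time PCR against a cloned HBV plasmid standard series. IC50 = 50% inhibition. Mean of two independent experiments.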

IC50 | Compound
160 µM | O=C(/C=C/c1ccc2c(c1)OCO2)OCCc1c(-c2ccccc2Cl)c2cc(Cl)ccc2[nH]c1=O
45 µM | COc1cccc(/C=C/C(=O)OCCc2c(-c3ccccc3Cl)c3cc(Cl)ccc3[nH]c2=O)c1

Same assay, conditions: hepg2 2.2.15

IC50 | Compound
Not Active | O=C(/C=C/c1ccc(C(F)(F)F)cc1)OCCc1c(-c2ccccc2Cl)c2cc(Cl)ccc2[nH]c1=O
Not Active | COc1ccc(/C=C/C(=O)OCCc2c(-c3ccccc3Cl)c3cc(Cl)ccc3[nH]c2=O)cc1OC

System: not listed separately
Assay: Cytotoxicity against human HepG2(2.2.15) cells
Type: cell-based
Details: not given
How it was run: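 HepG 2.2.15 cells in DMEM with 10% FBS, 37 °C, 5% CO2. CC50 = concentration killing 50% of cells. Mean of two independent experiments.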

Compound | CC50
O=C(/C=C/c1ccc(C(F)(F)F)cc1)OCCc1c(-c2ccccc2Cl)c2cc(Cl)ccc2[nH]c1=O | > 1400 µM
CCC(=O)OCCc1c(-c2ccccc2Cl)c2cc(Cl)ccc2[nH]c1=O | 95 µM
N#CCC(=O)OCCc1c(-c2ccccc2Cl)c2cc(Cl)ccc2[nH]c1=O | 100 µM
O=C(OCCc1c(-c2ccccc2Cl)c2cc(Cl)ccc2[nH]c1=O)c1cccnc1 | 170 µM
COc1ccc(/C=C/C(=O)OCCc2c(-c3ccccc3Cl)c3cc(Cl)ccc3[nH]c2=O)cc1OC | > 1200 µM
COc1cccc(/C=C/C(=O)OCCc2c(-c3ccccc3Cl)c3cc(Cl)ccc3[nH]c2=O)c1 | > 1300 µM
